Columns and labels:
Assay type in all cases: functional
SNB-19 = assay: Growth inhibition of human SNB19 cells assessed as cell growth at 10^-4 M after 48 hrs by SRB assay; settings: SNB-19, 48 h, read-out: Activity
[1] = Growth inhibition of human LOXIMVI cells assessed as cell growth at 10^-8 M after 48 hrs by SRB assay; settings: LOX IMVI, read-out: Activity
T47D = assay: Growth inhibition of human T47D cells at 10 uM after 48 hrs by SRB assay; settings: read-out: GI
Method in brief: (§1)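 NCI-60 primary one-dose screen run at the US NCI, with human tumour lines from nine cancer types. Compound added once at 10^-5 M, followed by 48 h incubation. End point was sulforhodamine B protein staining read spectrophotometrically. Result given as percent growth of treated cells against untreated controls, reported as % growth inhibition.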

[2] = Growth inhibition of human Hs578T cells at 10 uM after 48 hrs by SRB assay; settings: Hs-578T, read-out: GI; method in brief: as §1
MDA-MB-231 = assay: Growth inhibition of human MDA-MB-231 cells at 10 uM after 48 hrs by SRB assay; settings: MDA-MB-231, 48 h, read-out: GI; method in brief: as §1
[3] = Growth inhibition of human UO31 cells at 10 uM after 48 hrs by SRB assay; settings: UO-31, 48 h, read-out: GI; method in brief: as §1
TK-10 = assay: Growth inhibition of human TK10 cells at 10 uM after 48 hrs by SRB assay; settings: TK-10, 48 h, read-out: GI; method in brief: as §1
SN12C = assay: Growth inhibition of human SN12C cells at 10 uM after 48 hrs by SRB assay; settings: read-out: GI; method in brief: as §1
[4] = Growth inhibition of human RXF393 cells at 10 uM after 48 hrs by SRB assay; settings: RXF 393, 48 h, read-out: GI; method in brief: as §1
SK-OV-3 = assay: Growth inhibition of human SKOV3 cells at 10 uM after 48 hrs by SRB assay; settings: SK-OV-3, 48 h, read-out: GI; method in brief: as §1
IGROV-1 = assay: Growth inhibition of human IGROV1 cells at 10 uM after 48 hrs by SRB assay; settings: IGROV-1, 48 h, read-out: GI; method in brief: as §1
SK-MEL-5 = assay: Growth inhibition of human SK-MEL-5 cells at 10 uM after 48 hrs by SRB assay; settings: SK-MEL-5, 48 h, read-out: GI; method in brief: as §1
[5] = Growth inhibition of human SF539 cells at 10 uM after 48 hrs by SRB assay; settings: SF-539, 48 h, read-out: GI; method in brief: as §1
SF-268 = assay: Growth inhibition of human SF268 cells at 10 uM after 48 hrs by SRB assay; settings: SF-268, 48 h, read-out: GI; method in brief: as §1
SW-620 = assay: Growth inhibition of human SW620 cells at 10 uM after 48 hrs by SRB assay; settings: SW-620, 48 h, read-out: GI; method in brief: as §1
[6] = Growth inhibition of human HCT15 cells at 10 uM after 48 hrs by SRB assay; settings: HCT-15, 48 h, read-out: GI; method in brief: as §1
DU-145 = assay: Growth inhibition of human DU145 cells assessed as cell growth at 10^-6 M after 48 hrs by SRB assay; settings: DU-145, 48 h, read-out: Activity
NCI-H322M = assay: Growth inhibition of human NCI-H322M cells at 10 uM after 48 hrs by SRB assay; settings: read-out: GI; method in brief: as §1
[7] = Growth inhibition of human EKVX cells at 10 uM after 48 hrs by SRB assay; settings: read-out: GI; method in brief: as §1
SR = assay: Growth inhibition of human SR cells at 10 uM after 48 hrs by SRB assay; settings: read-out: GI; method in brief: as §1
K562 = assay: Growth inhibition of human K562 cells at 10 uM after 48 hrs by SRB assay; settings: K562, 48 h, read-out: GI; method in brief: as §1
HL-60(TB) = assay: Growth inhibition of human HL-60(TB) cells at 10 uM after 48 hrs by SRB assay; settings: HL-60, 48 h, read-out: GI
Method in brief: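 NCI 60-cell-line primary screen: compound added at single concentration 10^-5 M, cultures incubated 48 h; end point by sulforhodamine B protein staining read spectrophotometrically; result given as growth percentage of treated versus untreated control cells, reported as % growth inhibition.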

CCRF-CEM [8] = assay: Growth inhibition of human CCRF-CEM cells at 10 uM after 48 hrs by SRB assay; settings: read-out: GI
Method in brief: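 NCI primary one-dose screen. A single concentration of 10^-5 M was added to the cell culture, followed by 48 h incubation and an SRB protein-dye endpoint read spectrophotometrically. Results are growth percentage relative to untreated control cells, reported as % growth inhibition.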

[9] = Growth inhibition of human RXF393 cells assessed as cell growth at 10^-8 M after 48 hrs by SRB assay; settings: RXF 393, 48 h, read-out: Activity
KM12 = assay: Growth inhibition of human KM12 cells assessed as cell growth at 10^-6 M after 48 hrs by SRB assay; settings: KM12, 48 h, read-out: Activity
MCF7 = assay: Cytotoxicity against human MCF7 cells after 48 hrs by SRB assay; settings: MCF7, 48 h
Method in brief: (§2)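 NCI 60-cell-line panel of human tumour lines from nine cancer types. Continuous 48 h exposure at five 10-fold dilutions from 10^-4 to 10^-8 M, with 5-FU as positive control. SRB protein stain read spectrophotometrically at time zero, untreated control and each concentration. GI50, TGI and LC50 were derived from the [(Ti−Tz)/(C−Tz)]×100 growth relations, and out-of-range values are given as > or < the tested limits.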

CCRF-CEM [10] = assay: Growth inhibition of human CCRF-CEM cells assessed as cell growth at 10^-6 M after 48 hrs by SRB assay; settings: read-out: Activity
Method in brief: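 Five-dose NCI panel protocol. Each dose (10^-4 to 10^-8 M, 10-fold steps) was given as 48 h continuous exposure, and protein was measured by SRB staining. Percentage growth at each level is [(Ti−Tz)/(C−Tz)]×100, where Tz is time-zero absorbance and C is untreated control.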

[11] = Growth inhibition of human SF539 cells assessed as cell growth at 10^-7 M after 48 hrs by SRB assay; settings: SF-539, 48 h, read-out: Activity
HOP-92 = assay: Cytotoxicity against human HOP92 cells after 48 hrs by SRB assay; settings: HOP-92, 48 h; method in brief: as §2
[12] = Growth inhibition of human UACC62 cells assessed as cell growth at 10^-4 M after 48 hrs by SRB assay; settings: UACC-62, 48 h, read-out: Activity
[13] = read-out: LC50 (the source's name)
[14] = read-out: pLC50 (the source's name) (converted)

Cc1ccc(-c2nc3ccc(Cl)cc3c(=O)n2/N=C/c2ccccc2)cc1
growth at 100 µM (SNB-19): 10%
growth at 0.01 µM [1]: 98%
inhibition of growth at 10 µM (T47D): 25%
inhibition of growth at 10 µM [2]: 44%
inhibition of growth at 10 µM (MDA-MB-231): 41%
inhibition of growth at 10 µM [3]: 33%
inhibition of growth at 10 µM (TK-10): 26%
inhibition of growth at 10 µM (SN12C): 32%
inhibition of growth at 10 µM [4]: < 10%
inhibition of growth at 10 µM (SK-OV-3): 64%
inhibition of growth at 10 µM (IGROV-1): 43%
inhibition of growth at 10 µM (SK-MEL-5): < 10%
inhibition of growth at 10 µM [5]: 22%
inhibition of growth at 10 µM (SF-268): 40%
inhibition of growth at 10 µM (SW-620): 23%
inhibition of growth at 10 µM [6]: 14%
growth at 1 µM (DU-145): 96%
inhibition of growth at 10 µM (NCI-H322M): 24%
inhibition of growth at 10 µM [7]: 40%
inhibition of growth at 10 µM (SR): 20%
inhibition of growth at 10 µM (K562): < 10%
inhibition of growth at 10 µM (HL-60(TB)): 26%
inhibition of growth at 10 µM (CCRF-CEM [8]): < 10%
growth at 0.01 µM [9]: 97%
growth at 1 µM (KM12): 91%
GI50 (MCF7; read-out: GI50): 26.9 µM
CC50 (MCF7; [13]): > 100 µM
TGI (MCF7; read-out: TGI): > 100 µM
GI50 (MCF7; read-out: pGI50 (converted)): 26.9 µM
CC50 (MCF7; [14]): > 100 µM
TGI (MCF7; read-out: pTGI): > 100 µM
growth at 1 µM (CCRF-CEM [10]): 88%
growth at 0.1 µM [11]: 97%
GI50 (HOP-92; read-out: GI50): 6.74 µM
CC50 (HOP-92; [13]): > 100 µM
TGI (HOP-92; read-out: TGI): > 100 µM
GI50 (HOP-92; read-out: pGI50 (converted)): 6.76 µM
CC50 (HOP-92; [14]): > 100 µM
TGI (HOP-92; read-out: pTGI): > 100 µM
growth at 100 µM [12]: 32%

Source: ChEMBL document CHEMBL3259728, “Design, synthesis and biological evaluation of some novel substituted quinazolines as antitumor agents” (2014)
